What was measured:
[1] = Inhibition of human 17-beta-HSD10 expressed in HEK293 cells assessed as reduction in oxidation of [14C]-estradiol to [14C]-estrone incubated for 40 hrs by thin layer chromatography; format: cell-based
How it was run: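 The same HEK-293[17β-HSD10] cell assay was used: 2.5 x 10^5 cells, 0.5% final DMSO, 1 µM E2/[14C]-E2 (9:1) for 40 h at 37°C, with Et2O extraction, TLC and radioactivity quantification. Inhibitor was tested from 0.01 to 5 µM in triplicate. IC50 was calculated from the inhibition curves.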

[2] = tested on: HEK293; assay: Potency index, ratio of (3R,5S,8R,9S,10S,13S,14S)-3-hydroxy-3-((4-(3-methoxybenzyl)piperazin-1-yl)methyl)-10,13-dimethyltetradecahydro-1H-cyclopenta[a]phenanthren-17(2H)-one IC50 to compound IC50 for inhibition of human 17-beta-HSD10 expressed in HEK-293 cells; format: cell-based
[3] = Metabolic stability in human liver microsomes assessed as compound remaining at 1 uM incubated for 1 hr in presence of NADPH by HPLC-MS analysis; format: ADME, Microsome; conditions: read-out: Stabilty
How it was run: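 Human liver microsomes (40 µg) were incubated with compound for 1 h at 37°C, with or without 10 mM NADPH, in 50 mM Tris with 10 mM MgCl2. The reaction was quenched with MeOH and centrifuged, and supernatants from 2 assays were pooled. Analysis was by HPLC-MS with UV at 190 nm. Remaining % = peak area with NADPH / area without NADPH x 100, from two experiments in duplicate.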

[4] = tested on: HEK293; assay: Inhibition of human 17-beta-HSD10 expressed in HEK293 cells assessed as reduction in oxidation of [14C]-estradiol to [14C]-estrone at 0.3 uM incubated for 40 hrs by thin layer chromatography; format: cell-based
How it was run: (§1)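 Stably transfected HEK-293 cells expressing human 17β-HSD10 (G418-selected) were seeded at 2.5 x 10^5 per well for 24 h. Inhibitor was added from a DMSO stock (final DMSO 0.5%) with E2/[14C]-E2 (9:1, final 1 µM) for 40 h at 37°C. Steroids were Et2O-extracted, TLC-separated and quantified by radioactivity. % inhibition was taken from blank-corrected % transformation, run in triplicate.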

[5] = tested on: HEK293; assay: Inhibition of human 17-beta-HSD10 expressed in HEK293 cells assessed as reduction in oxidation of [14C]-estradiol to [14C]-estrone at 3 uM incubated for 40 hrs by thin layer chromatography; format: cell-based; how it was run: as §1
[6] = biological target: T1, 17-beta-hydroxysteroid dehydrogenase type 3 (Homo sapiens, UniProt P37058); assay: Inhibition of human 17-beta-HSD3 expressed in LNCaP cells assessed as reduction in […]-3,17-dione to [14C]-testosterone at 3 uM incubated for 1 hr by thin layer chromatography; format: cell-based
T1 sequence (P37058 whole entry): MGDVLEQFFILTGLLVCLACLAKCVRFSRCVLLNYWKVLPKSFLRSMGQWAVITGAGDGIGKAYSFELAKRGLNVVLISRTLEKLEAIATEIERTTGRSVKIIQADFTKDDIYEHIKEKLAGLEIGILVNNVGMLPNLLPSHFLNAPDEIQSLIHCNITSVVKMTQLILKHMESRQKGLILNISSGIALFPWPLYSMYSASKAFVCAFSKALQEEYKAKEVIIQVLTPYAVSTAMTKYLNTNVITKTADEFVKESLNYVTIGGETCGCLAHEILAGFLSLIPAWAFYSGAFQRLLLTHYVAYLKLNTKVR
How it was run: (§2)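 LNCaP cells overexpressing 17β-HSD3 were plated at 10^4 per well in medium without hygromycin for 2 days. 15 nM [14C]-4-androstene-3,17-dione plus inhibitor was then added (final DMSO 0.05%) for 1 h at 37°C. Steroids were Et2O-extracted and separated by silica TLC (toluene/acetone 4:1). % inhibition was taken from radioactivity-based % transformation versus a blank control.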

[7] = biological target: T1, 17-beta-hydroxysteroid dehydrogenase type 3; assay: Inhibition of human 17-beta-HSD3 expressed in LNCaP cells assessed as reduction in […]-3,17-dione to [14C]-testosterone at 0.3 uM incubated for 1 hr by thin layer chromatography; format: cell-based; how it was run: as §2

Structure (SMILES) | IC50 [1] | Ratio IC50 [2] | remaining at 1 h, 1 µM [3] | inhibition [4] | inhibition [5] | inhibition at 3 µM [6] | inhibition at 0.3 µM [7]
COc1cc(CN2CCN(C[C@@]3(O)CC[C@@]4(C)[C@@H](CC[C@@H]5[C@@H]4CC[C@]4(C)C(=O)CC[C@@H]54)C3)CC2)ccc1C(F)(F)F | 140 nM | 16.1 |  |  |  |  | 
COc1cccc(CN2CCN(C[C@@]3(O)CC[C@@]4(C)[C@@H](CC[C@@H]5[C@@H]4CC[C@]4(C)C(=O)C(C)(C)C[C@@H]54)C3)CC2)c1 |  |  | 54.5% | 10.8% | 27.9% | 51.9% | 12.4%
CC(=O)c1cccc(C(=O)N2CCN(C[C@@]3(O)CC[C@@]4(C)[C@@H](CC[C@@H]5[C@@H]4CC[C@]4(C)C(=O)CC[C@@H]54)C3)CC2)c1 | 2300 nM | 0.98 |  |  |  |  | 
COc1cccc(CN2CCN(C[C@@]3(O)CC[C@@]4(C)[C@@H](CC[C@@H]5[C@@H]4CC[C@@]4(C)[C@H]5CCC4(F)F)C3)CC2)c1 |  |  | 34.1% | 5.5% | 40.8% | -0.5% | 1.1%
COc1cccc(CN2CCN(C[C@@]3(O)CC[C@@]4(C)[C@@H](CC[C@@H]5[C@@H]4CC[C@]4(C)[C@@H](O)CC[C@@H]54)C3)CC2)c1 |  |  | 67.2% | 8.5% | 42.4% | 48.7% | 5%
C#C[C@]1(O)CC[C@H]2[C@@H]3CC[C@H]4C[C@@](O)(CN5CCN(Cc6ccc(C(F)(F)F)c(OC)c6)CC5)CC[C@]4(C)[C@H]3CC[C@@]21C | 1260 nM | 1.8 |  |  |  |  | 
C[C@]12CC[C@](O)(CN3CCN(C(=O)c4ccc(C#N)cc4)CC3)C[C@@H]1CC[C@@H]1[C@@H]2CC[C@]2(C)C(=O)CC[C@@H]12 | 1660 nM | 1.36 |  |  |  |  | 
C#C[C@]1(O)CC[C@H]2[C@@H]3CC[C@H]4C[C@@](O)(CN5CCN(Cc6cccc(OC)c6)CC5)CC[C@]4(C)[C@H]3CC[C@@]21C |  |  | 45.5% | 22.4% | 45.8% | 4% | 2%
C[C@]12CC[C@](O)(CN3CCN(C(=O)c4ccc(-c5ccccc5)cc4)CC3)C[C@@H]1CC[C@@H]1[C@@H]2CC[C@]2(C)C(=O)CC[C@@H]12 | 2600 nM | 0.87 |  |  |  |  | 
C[C@]12CC[C@](O)(CN3CCN(C(=O)c4ccc(C(=O)c5ccccc5)cc4)CC3)C[C@@H]1CC[C@@H]1[C@@H]2CC[C@]2(C)C(=O)CC[C@@H]12 | 2850 nM | 0.79 |  |  |  |  | 
C[C@]12CC[C@](O)(CN3CCN(C(=S)NCc4cccc(C(F)(F)F)c4)CC3)C[C@@H]1CC[C@@H]1[C@@H]2CC[C@]2(C)C(=O)CC[C@@H]12 | 1410 nM | 1.6 |  |  |  |  | 
COc1cc(CN2CCN(C[C@@]3(O)CC[C@@]4(C)[C@@H](CC[C@@H]5[C@@H]4CC[C@]4(C)C(=O)CC[C@@H]54)C3)CC2)ccc1C | 420 nM | 5.38 |  |  |  |  | 
CCN(C)S(=O)(=O)N1CCN(C[C@@]2(O)CC[C@@]3(C)[C@@H](CC[C@@H]4[C@@H]3CC[C@]3(C)C(=O)CC[C@@H]43)C2)CC1 | 1570 nM | 1.44 |  |  |  |  | 
COc1cc(CN2CCN(C[C@@]3(O)CC[C@@]4(C)[C@@H](CC[C@@H]5[C@@H]4CC[C@]4(C)[C@H](O)CC[C@@H]54)C3)CC2)ccc1C(F)(F)F | 950 nM | 2.4 |  |  |  |  | 
COc1cccc(CN2CCN(C[C@@]3(O)CC[C@@]4(C)[C@@H](CC[C@@H]5[C@@H]4CC[C@@]4(C)[C@H]5CC[C@]4(C)O)C3)CC2)c1 |  |  | 21.8% | 20.5% | 41.9% | 20.6% | 2%
Cc1cc(C)cc(C(=O)N2CCN(C[C@@]3(O)CC[C@@]4(C)[C@@H](CC[C@@H]5[C@@H]4CC[C@]4(C)C(=O)CC[C@@H]54)C3)CC2)c1 | 2050 nM | 1.1 |  |  |  |  | 
C[C@]12CC[C@](O)(CN3CCN(Cc4cnc5ccccc5c4)CC3)C[C@@H]1CC[C@@H]1[C@@H]2CC[C@]2(C)C(=O)CC[C@@H]12 | 970 nM | 2.33 |  |  |  |  | 
COc1cccc(CN2CCN(C[C@@]3(O)CC[C@@]4(C)[C@@H](CC[C@@H]5[C@@H]4CC[C@]4(C)C(=O)CC[C@@H]54)C3)CC2)c1 | 2260 nM |  | 28% | 40.7% | 70.4% | 84.4% | 30.2%
CN(C)S(=O)(=O)c1ccc(NC(=S)N2CCN(C[C@@]3(O)CC[C@@]4(C)[C@@H](CC[C@@H]5[C@@H]4CC[C@]4(C)C(=O)CC[C@@H]54)C3)CC2)cc1 | 1070 nM | 2.11 |  |  |  |  | 
COc1cc(C)ccc1CN1CCN(C[C@@]2(O)CC[C@@]3(C)[C@@H](CC[C@@H]4[C@@H]3CC[C@]3(C)C(=O)CC[C@@H]43)C2)CC1 | 3000 nM | 0.75 |  |  |  |  | 
COc1cccc(CN2CCN(C[C@@]3(O)CC[C@@]4(C)[C@@H](CC[C@@H]5[C@@H]4CC[C@]4(C)[C@H](O)CC[C@@H]54)C3)CC2)c1 |  |  | 70.6% | 13.5% | 36.9% | 3.8% | 5.2%

Source: ChEMBL document CHEMBL4732072, “Synthesis of 17β-hydroxysteroid dehydrogenase type 10 steroidal inhibitors: Selectivity, metabolic stability and enhanced potency” (Eur J Med Chem, 2021)
